Key:
L1210 [1] = experiment: Percentage of putrescine after 48 hr exposure to the compound (100(10)uM) in L1210 cells; type: functional, Mus musculus
Method in brief: (§1)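 Log-phase L1210 cells were treated for 48 h with analogue at two concentrations. Cells were washed twice in cold RPMI-1640 and extracted with 0.6 N HClO4. Putrescine, spermidine and spermine were quantified by HPLC of dansyl derivatives and given as percent of untreated controls. Runs were in triplicate with untreated controls.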

L1210 [2] = experiment: Percentage of spermidine after 48 hr of exposure to the compound (500(100)uM ) in L1210 cells; type: functional, Mus musculus; method in brief: as §1
[3] = target: T1, S-adenosylmethionine decarboxylase proenzyme 1 (Mus musculus) (UniProt P0DMN7); experiment: Effect on S-Adenosyl-methionine decarboxylase (AdoMetDC) tested at 1 uM at 6 hour in L1210 cells; type: functional, cell-based
T1 sequence (whole entry): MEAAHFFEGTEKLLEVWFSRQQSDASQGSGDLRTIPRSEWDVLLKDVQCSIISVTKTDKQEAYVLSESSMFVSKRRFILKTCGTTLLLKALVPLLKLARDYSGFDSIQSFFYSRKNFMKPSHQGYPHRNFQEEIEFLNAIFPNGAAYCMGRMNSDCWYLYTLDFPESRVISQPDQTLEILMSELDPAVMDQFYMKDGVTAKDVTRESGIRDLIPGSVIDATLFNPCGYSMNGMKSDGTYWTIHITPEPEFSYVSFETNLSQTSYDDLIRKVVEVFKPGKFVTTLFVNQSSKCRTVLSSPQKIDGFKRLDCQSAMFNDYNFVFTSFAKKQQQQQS
Method in brief: (§2)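 L1210 cells were exposed to 1 μM analogue, for 4 h (ODC) or 6 h (AdoMetDC). Activity was measured as 14CO2 released from [14C]carboxyl-labelled L-ornithine (ODC) or S-adenosyl-L-methionine (AdoMetDC) and given as percent of untreated control. Each run included DEHSPM-treated positive controls. Values are the mean of at least three experiments.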

L1210 [4] = experiment: Percentage of putrescine after 48 hr exposure to the compound (500(100)uM )in L1210 cells; type: functional, Mus musculus; method in brief: as §1
L1210 [5] = experiment: Intracellular levels in L1210 cells following 500 uM exposure.; type: functional, Mus musculus
Method in brief: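 L1210 cells were grown 48 h in medium containing 500 μM analogue. Cellular contents were analysed by HPLC of dansyl derivatives and given as pmol/10^6 cells, as parent drug and metabolites with the % of total drug in the cell.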

L1210 [6] = experiment: Percentage of spermine after 48 hr exposure to the compound (500(100)uM ) in L1210 cells; type: functional, Mus musculus; method in brief: as §1
L1210 [7] = experiment: Percentage of spermidine after 48 hr of exposure to the compound (100(10)uM ) in L1210 cells; type: functional, Mus musculus; method in brief: as §1
[8] = target: Spermidine/spermine N(1)-acetyltransferase (SAT) (Mus musculus) (UniProt Q6P8J2+P48026); experiment: Effect on Spermidine/Spermine-Acetyltransferase (SSAT ) at 10 uM at 48 hour in L1210 cells; type: functional, cell-based
Method in brief: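 L1210 cells were exposed to 10 μM triamine for 48 h. SSAT activity was taken as [14C]N1-acetylspermidine formed from spermidine and [14C]acetyl-CoA, given as percent of untreated control. DENSPM-treated cells served as positive control. Values are the mean of at least three experiments.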

L1210 [9] = experiment: Growth inhibitory activity against L1210 cells (96h); type: functional, cell-based; conditions: Mus musculus, L1210, 96 h
Method in brief: (§3)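 Murine L1210 leukemia cells were kept in log growth in RPMI-1640 with 10% fetal calf serum or NuSerum, HEPES-MOPS buffer and 1 mM aminoguanidine. IC50 is the concentration giving 50% of untreated control growth, as the mean of at least two experiments.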

L1210 [10] = experiment: Percentage of spermine after 48 hr exposure to the compound (100(10)uM ) in L1210 cells; type: functional, Mus musculus; method in brief: as §1
L1210 [11] = experiment: Growth inhibitory activity against L1210 cells (48h); type: functional, cell-based; conditions: Mus musculus, L1210, 48 h; method in brief: as §3
[12] = Effect on ornithine decarboxylase (ODC) tested at 1 uM at 4 hour in L1210 cells; type: functional, Mus musculus; method in brief: as §2
[13] = Binding affinity values for polyamine transporter was determined
L1210 [14] = experiment: Percentage of putrescine after 48 hr exposure to the compound (15 uM )in L1210 cells; type: functional, Mus musculus; method in brief: as §1
L1210 [15] = experiment: Percentage of spermidine after 48 hr of exposure to the compound (15 uM ) in L1210 cells; type: functional, Mus musculus; method in brief: as §1
L1210 [16] = experiment: Percentage of putrescine after 48 hr exposure to the compound (75 uM ) in L1210 cells; type: functional, Mus musculus; method in brief: as §1
L1210 [17] = experiment: Percentage of spermidine after 48 hr of exposure to the compound (75 uM ) in L1210 cells; type: functional, Mus musculus; method in brief: as §1
L1210 [18] = experiment: Percentage of spermine after 48 hr exposure to the compound (15(0.15)uM ) in L1210 cells; type: functional, Mus musculus; method in brief: as §1
L1210 [19] = experiment: Percentage of putrescine after 48 hr exposure to the compound (15(0.15)uM ) in L1210 cells; type: functional, Mus musculus; method in brief: as §1
L1210 [20] = experiment: Percentage of spermidine after 48 hr of exposure to the compound (15(0.15)uM ) in L1210 cells; type: functional, Mus musculus; method in brief: as §1
L1210 [21] = experiment: Percentage of putrescine after 48 hr exposure to the compound (75(0.75)uM ) in L1210 cells; type: functional, Mus musculus; method in brief: as §1
L1210 [22] = experiment: Percentage of spermine after 48 hr exposure to the compound (75(0.75)uM ) in L1210 cells; type: functional, Mus musculus
Method in brief: (§4)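 Log-phase murine L1210 leukemia cells (RPMI-1640, 10% fetal calf serum or NuSerum, HEPES-MOPS buffer, 1 mM aminoguanidine) exposed 48 h to analogue at two concentrations. Cells washed twice in cold RPMI-1640 and extracted with 0.6 N HClO4. Spermine in extracts quantified by HPLC of DANSYL derivatives and expressed as percent of untreated controls. Triplicate flasks per condition.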

L1210 [23] = experiment: Percentage of spermidine after 48 hr of exposure to the compound (75(0.75)uM ) in L1210 cells; type: functional, Mus musculus; method in brief: as §1
L1210 [24] = experiment: Percentage of spermine after 48 hr exposure to the compound (100(30)uM ) in L1210 cells; type: functional, Mus musculus; method in brief: as §1
[25] = The chronic lethal dose administered as intraperitoneal injection; type: ADME; conditions: mouse, ip
Method in brief: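 Female CD-1 mice, 10–12 weeks old. Analogue given as hydrochloride salt by ip injection three times daily for 6 days (18 doses). Appetite, weight and appearance monitored daily, and lethality scored 10 days after the final dose.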

L1210 [26] = experiment: Percentage of spermine after 48 hr exposure to the compound (500(150)uM ) in L1210 cells; type: functional, Mus musculus; method in brief: as §4
L1210 [27] = experiment: Percentage of putrescine after 48 hr exposure to the compound (100(30)uM ) in L1210 cells; type: functional, Mus musculus; method in brief: as §1
L1210 [28] = experiment: Percentage of spermidine after 48 hr of exposure to the compound (500(150)uM ) in L1210 cells; type: functional, Mus musculus; method in brief: as §1
L1210 [29] = experiment: Percentage of putrescine after 48 hr exposure to the compound (500(150)uM ) in L1210 cells; type: functional, Mus musculus; method in brief: as §1
L1210 [30] = experiment: Percentage of spermidine after 48 hr of exposure to the compound (100(30)uM ) in L1210 cells; type: functional, Mus musculus; method in brief: as §1

Sequence of Spermidine/spermine N(1)-acetyltransferase (SAT) (Mus musculus) (P48026 whole entry, looked up): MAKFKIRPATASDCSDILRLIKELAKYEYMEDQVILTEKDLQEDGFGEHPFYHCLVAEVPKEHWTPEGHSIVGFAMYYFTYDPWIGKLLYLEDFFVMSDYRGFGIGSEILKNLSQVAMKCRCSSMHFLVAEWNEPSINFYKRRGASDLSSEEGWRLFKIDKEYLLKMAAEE
Sequence of Spermidine/spermine N(1)-acetyltransferase (SAT) (Mus musculus) (Q6P8J2 whole entry, looked up): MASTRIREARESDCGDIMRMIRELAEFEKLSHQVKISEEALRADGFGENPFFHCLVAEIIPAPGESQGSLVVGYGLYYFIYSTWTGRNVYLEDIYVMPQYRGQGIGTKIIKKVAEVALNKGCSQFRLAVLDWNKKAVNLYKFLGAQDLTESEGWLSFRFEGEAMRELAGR

Row | SMILES | AdoMetDC [3] | Picoequivalents of amine/10e6 cells (L1210 [5]) | SSAT [8] | IC50 (L1210 [9]) | IC50 (L1210 [11]) | ODC [12] | Ki [13] | other results
1 | CCNCCCNCCCNCC | 45% | 13700 | 780% | 10 µM | > 100 µM | 80% | 250 µM | Polyamine (L1210 [1]): 0%; Polyamine (L1210 [2]): 7%; Polyamine (L1210 [4]): 0%; Polyamine (L1210 [6]): 47%; Polyamine (L1210 [7]): 17%; Polyamine (L1210 [10]): 74%
2 | CNCCCCCNCCCCCNC | 97% | 15500 | 90% | 0.4 µM | 15 µM | 105% | 130 µM | Polyamine (L1210 [14]): 0%; Polyamine (L1210 [15]): 33%; Polyamine (L1210 [16]): 0%; Polyamine (L1210 [17]): 20%
3 | CCNCCCCCNCCCCCNCC | 109% | 9010 | 90% | 0.7 µM | 11 µM | 100% | 170 µM | Polyamine (L1210 [18]): 97%; Polyamine (L1210 [19]): 0%; Polyamine (L1210 [20]): 55%; Polyamine (L1210 [21]): 0%; Polyamine (L1210 [22]): 73%; Polyamine (L1210 [23]): 23%
4 | CCNCCCCNCCCNCC | 68% | 14050 | 1380% | 0.7 µM | 100 µM | 30% | 19 µM | Polyamine (L1210 [24]): 74%; LD50 [25]: 426 mg/kg/day; Polyamine (L1210 [26]): 55%; Polyamine (L1210 [27]): 0%; Polyamine (L1210 [28]): 0%; Polyamine (L1210 [29]): 0%; Polyamine (L1210 [30]): 5%
